# RGS4 block – RGS4 inhibitors, primary screen, cell-based, HEK293 M3R inducible RGS4, calcium flux. B-score at 10 µM. 310,000 compounds, 0.45% hits. Fluo-4 calcium flux; hits give high values; triggered by carbachol at its EC20. AID 463165, 2010;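 active means B-score, a plate-corrected calcium signal, over three deviations above library mean, with baseline fluorescence within five deviations of library mean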;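 further: RGS4 expression induced by doxycycline in cells with stable M3 receptor; B-score is computed from the integrated fluorescence ratio over baseline after carbachol; higher B-score means a larger calcium signal and so more RGS4 inhibition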
# Target sequence (P49798 whole entry, looked up): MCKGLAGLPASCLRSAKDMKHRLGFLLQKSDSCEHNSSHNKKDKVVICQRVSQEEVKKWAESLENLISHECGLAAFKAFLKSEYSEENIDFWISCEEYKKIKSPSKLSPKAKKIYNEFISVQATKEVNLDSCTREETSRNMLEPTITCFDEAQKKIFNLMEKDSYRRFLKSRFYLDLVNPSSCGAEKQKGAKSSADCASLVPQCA
# MrgX1 PAM – positive allosteric modulators of MrgX1, primary screen, HEK293 cells, Fluo-4 calcium flux | FDSS; hits give high values | B-score at 10 µM | 310,000 compounds, 0.63% hits | AID 588675, 2011;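 active means plate-corrected calcium response at least 3 library SD above typical, normal starting fluorescence, not activating the receptor alone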;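 further: compound read alongside a low EC10 to EC30 dose of BAM8-22 agonist; peak minus trough fluorescence over baseline measured at the second addition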
# Target sequence (Q96LB2 whole entry, looked up): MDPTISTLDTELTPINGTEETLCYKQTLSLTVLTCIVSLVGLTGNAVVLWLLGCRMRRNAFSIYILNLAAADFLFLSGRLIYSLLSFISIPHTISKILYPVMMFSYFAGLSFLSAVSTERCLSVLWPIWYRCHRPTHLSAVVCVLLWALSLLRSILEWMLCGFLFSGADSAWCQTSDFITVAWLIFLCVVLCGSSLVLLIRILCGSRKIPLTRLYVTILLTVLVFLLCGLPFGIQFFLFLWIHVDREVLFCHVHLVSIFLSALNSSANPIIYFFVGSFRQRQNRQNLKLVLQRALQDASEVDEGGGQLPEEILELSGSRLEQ
# RGS4 pot – RGS4 potentiators or activators, primary screen, cell-based, HEK293 M3R inducible RGS4, calcium flux; carbachol calcium flux Fluo4; hits give low values; B-score at 10 µM; 310,000 compounds, 0.92% hits;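 active means B-score of the integrated calcium signal more than 4 SD below the library mean, with starting fluorescence not abnormally high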;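 further: negative B-score means reduced calcium response which marks RGS4 activation or potentiation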
#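 Material: Inducible-RGS4 HEK293 cells carrying M3 receptor; also added: carbachol at ECmax as muscarinic agonist stimulus; incubation: compound preincubation 20 min at room temperature before agonist; signal: Fluo4-AM (2 µM) calcium-flux fluorescence, kinetic read; measure: integrated calcium ratio converted to B score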
# MrgX1 antagonist – antagonists of human MrgX1 receptor, primary screen, HEK293 cells, Fluo-4 calcium flux | B-score at 10 µM | Mas-related G-protein coupled receptor member X1 (Homo sapiens), Q96LB2 | 310,000 compounds, 1.3% hits | AID 588676, 2011 | BAM8-22 antagonism; hits give low values;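 active means calcium-response B-score plate-corrected more than 3 library SD below zero, starting fluorescence within 5 deviations, no agonist response on first addition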;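 further: peak minus trough fluorescence over baseline after final BAM8-22 challenge near maximal dose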
# MrgX1 agonist – agonists of human MrgX1 receptor, primary screen, HEK293 cells, Fluo-4 calcium flux. Fluo-4 calcium fluorescence, agonist mode; hits give high values. B-score at 10 µM. 310,000 compounds, 0.44% hits;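 active means calcium response B-score plate-corrected fluorescence ratio at least 3 library SD, with starting fluorescence B-score inside 5 SD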
#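 Assay system: MrgX1-expressing HEK293 cells / Amount: fifteen thousand cells per well / Doses: test compound in the initial addition of three / Timing: cells plated overnight, dye loaded 0.5 h 37 °C, 0.5 h room temperature / Technique: kinetic calcium dye fluorescence, Fluo-4 NW / Control set: positive and negative controls per plate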
# * hit, by the source's call; i = inactive; nt = no result given. Most compounds without a hit are left out; they make up all but 3.5% or so of the library.
SMILES,RGS4 block,MrgX1 PAM,RGS4 pot,MrgX1 antagonist,MrgX1 agonist
CCCCCCN(C(=O)CCCCCN1C(=O)NC(c2ccc(-c3ccccc3)cc2)C(C(=O)OCc2ccccc2)=C1C)C(C)C(=O)NCCCC (stereo not given),i,i,i,-4.59*,i
CN(C)c1ccc(CNC(=O)CCNS(=O)(=O)c2cc(Br)cnc2N)cc1,i,i,i,i,i
COc1ccc(C(CCNCc2ccc(OC(C)C)cc2)C(C)C)cc1 (stereo not given),i,i,i,-5.42*,i
COc1ccc(C(=O)Cn2nnc(-c3cccs3)n2)cc1,i,i,i,i,i
Cc1nn(-c2ccccc2)c(Cl)c1CN(C(=O)CCl)c1cccc2ccccc12,i,10.5*,i,i,i
N#Cc1ccccc1Oc1ccccc1C=O,i,i,i,i,27.1*
O=C1/C(=C/c2c[nH]c3ccccc23)CCC/C1=C\c1c[nH]c2ccccc12,i,8.55*,i,i,i
Cn1cnc(S(=O)(=O)Nc2ccc(OC(F)(F)F)cc2)c1,i,i,i,i,i
CC(=O)NN1C(=O)/C(=C\c2ccccc2)SC1=S,i,9.46*,i,i,i
O=C(Nc1cccnc1)c1cn(-c2ccccc2)nc1-c1cccs1,i,i,i,i,i
O=C(Nc1c2c(nn1-c1cccc(Cl)c1)CS(=O)(=O)C2)c1ccco1,i,i,i,i,i
CCCCn1c(N)c(N(CCOC)C(=O)c2ccc3c(c2)C(=O)N(c2ccccc2C)C3=O)c(=O)[nH]c1=O,i,i,i,i,i
CC(C)(C)N(Cc1ccccc1)C(=O)c1ccc(Cl)cc1[N+](=O)[O-],i,i,-9.96*,i,i
Cc1[nH]c2ccccc2c1C(=O)C(=O)N1CCN(c2ccccc2)CC1,i,i,i,i,i
CCN(Cc1ccc(C#CCCO)cc1)CC1CCCN(CCc2cccc(OC)c2)C1 (stereo not given),i,i,-7.01*,i,i
Oc1ccc(/C=N/n2c(COc3ccccc3)n[nH]c2=S)c(O)c1,i,i,i,i,i
[S-]c1nnc(-c2ccc(Br)cc2)n1-c1ccccc1.[Zn+2],i,i,i,i,i
Cc1nnc(SCCOC(N)=O)n1C,i,nt,i,nt,nt
CCCCNc1c(-c2ccc(-c3cccc(Cl)c3)cc2)nc2ccccn12,i,i,i,i,i
COc1cccc2cc(C(=O)CS(=O)(=O)c3ccc(Cl)cc3)c(=O)oc12,i,i,i,i,i
O=C(CNC(=O)c1ccccc1C(F)(F)F)N/N=C/c1cccs1,i,i,i,i,i
Cc1ccc(S(=O)(=O)N(C)C)cc1NC(=O)C(C)Sc1ccccc1 (stereo not given),i,i,i,i,i
Cc1cc(=O)oc2cc(OCC(=O)N3CCN(C(=O)C4COc5ccccc5O4)CC3)ccc12 (stereo not given),i,i,i,i,i
CN1CCN(NC(=O)c2ccc(Br)c(S(=O)(=O)N3CCOCC3)c2)CC1,i,i,i,i,i
Cc1cccc(C(=O)O/N=C2/CC3CCC2(C)C3(C)C)c1 (stereo not given),i,8.19*,i,i,i
SMILES,RGS4 block,MrgX1 PAM,RGS4 pot,MrgX1 antagonist,MrgX1 agonist
CCOc1cc(/C=C(\C#N)C(=O)Nc2cccc(C(=O)O)c2)ccc1OCc1ccccc1Cl,i,i,-8.57*,i,i
CN=c1scc(-c2cccs2)n1/N=C/c1ccccc1O,i,7.38*,i,i,i
Cc1ccc(N=C2C(=O)Nc3ccccc32)cc1,i,i,i,i,42.3*
CCN(c1ccccc1)S(=O)(=O)c1ccc(C(=O)N(CCN(C)C)c2nc3c(F)cc(F)cc3s2)cc1,13.7*,i,i,i,i
CN(C)C(/C=C/Nc1ccc(F)cc1)=C(C#N)C#N,i,i,i,i,i
CCN1CCN(C(=S)Nc2ccc3nc4n(c(=O)c3c2)CCCCC4)CC1,i,i,i,i,i
Cc1ccc(C)c(C(=O)COC(=O)CCCC(=O)Nc2cc(C(F)(F)F)ccc2Cl)c1,i,i,i,-7.01*,i
O=C1Nc2ccc([N+](=O)[O-])cc2OC1CCN1CCCC1 (stereo not given),i,11.7*,i,i,i
CCCCNc1c(-c2cccc(-c3ccc(OC)cc3)c2)nc2ccc(C)cn12,i,i,-7.8*,i,i
C/C(N)=C(/C#N)C(=O)COC(=O)c1ccccc1Oc1ccccc1,i,i,i,i,i
COc1ccc(-n2nc3c(c2NC(=O)C(C)Oc2ccccc2)CS(=O)C3)cc1 (stereo not given),i,i,i,i,i
Cc1ccc(C)c2sc(N3CCN(C(=O)c4ccc([N+](=O)[O-])o4)CC3)nc12,i,i,i,-7.55*,i
COc1ccccc1N(CC(=O)NCCSCc1ccccc1)S(C)(=O)=O,i,i,i,i,i
Cc1ccc(S(=O)(=O)N[C@H](C(=O)Oc2ccc3c(C(F)(F)F)cc(=O)oc3c2)c2ccccc2)cc1,i,i,i,i,28.6*
COc1ccc(NC(=O)CN(C)C(=O)CNC(=O)c2cccs2)cc1,i,i,i,i,i
COc1ccccc1NC(=S)NCc1ccc2c(c1)cc(C)n2C,i,i,i,i,i
CCOc1ccc(S(=O)(=O)N(CC)CC)cc1NC(=O)CSCc1c(C)noc1C,i,i,i,i,i
O=[N+]([O-])c1cccc(S(=O)(=O)Nc2ccc(-c3ccc(N4CCOCC4)nn3)cc2)c1,i,7.78*,i,i,i
Cc1ccc(S(=O)(=O)N2C(=O)CCC2C(N)=O)cc1 (stereo not given),i,i,i,i,i
O=C(NCC(=O)N1CCN(S(=O)(=O)c2cccs2)CC1)c1ccc(Cl)cc1,i,i,i,i,i
CN(CC(=O)Nc1cccc(F)c1)C(=O)CSc1ccccc1,i,i,i,i,i
c1ccc(C(c2ccccc2)N2CCN(c3nc4ccccc4n4cnnc34)CC2)cc1,i,i,-7.25*,i,i
